# Calls of active or inactive are those of the source.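 Rule for the calls, unless noted: active = fluorescence slope after compound addition differing from the mean of all screened samples at 99.7% confidence, in either direction; inactive = the rest.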
# What was measured:
# [1] = inhibitors of TNFa-induced NFkB p65 translocation, primary screen, imaging, HUVEC, MLSMR starter and 10KST1 sets (AID 438;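 active = inhibition above 20% together with a positive visual image hit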;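 note: compound added about 3h40 before a 20 min TNFalpha stimulation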;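 for inhibition: signal is the nuclear over cytoplasmic p65 intensity ratio per well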); details: HUVEC TNFa-induced p65 nuclear translocation; cell count: measured here: nuclei count (cytotoxicity indicator), at 2.08 µM; inhibition: at 2 µM, stronger effect = higher value, 0% TNFa-plus-vehicle, 100% no-TNFa wells
# [2] = inhibitors of E-selectin induction by TNFa, primary screen, imaging, HUVEC, immunofluorescence, MLSMR starter and 10KST1 sets (AID 487;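 active = visually confirmed hit in the image check and inhibition above 20%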;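 for inhibition: signal is fraction of cell area covered by stained E-selectin grains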;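 for nuclei count: 100% = median nuclei count of all wells on the same plate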); details: HUVEC TNFalpha-induced E-selectin immunofluorescence imaging, at 2 µM; inhibition: stronger effect = higher value; nuclei count: measured here: cell number, toxicity
# [3] = DUSP6 inhibitors restoring Erk phosphorylation by chemical complementation, primary imaging in DUSP6-transfected HeLa (AID 609;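 active = compounds giving at least 50% inhibition in the cell-based MKP-3 phosphatase rescue imaging test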;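 for inhibition: phospho-Erk level distribution per well compared with pooled transfected vehicle control wells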); details: HeLa MKP-3 transfected, phospho-Erk imaging KS statistic, at 10 µM, cells stimulated with TPA for 15 min
# [4] = target: Dual specificity protein phosphatase 6 (Homo sapiens) (UniProt Q16828); assay: as above; details: HeLa MKP-3 transfected, phospho-Erk imaging KS statistic; at 10 µM; stronger effect = higher value; cells stimulated with TPA for 15 min
# Dual specificity protein phosphatase 6 (Homo sapiens), sequence (Q16828 whole entry, looked up): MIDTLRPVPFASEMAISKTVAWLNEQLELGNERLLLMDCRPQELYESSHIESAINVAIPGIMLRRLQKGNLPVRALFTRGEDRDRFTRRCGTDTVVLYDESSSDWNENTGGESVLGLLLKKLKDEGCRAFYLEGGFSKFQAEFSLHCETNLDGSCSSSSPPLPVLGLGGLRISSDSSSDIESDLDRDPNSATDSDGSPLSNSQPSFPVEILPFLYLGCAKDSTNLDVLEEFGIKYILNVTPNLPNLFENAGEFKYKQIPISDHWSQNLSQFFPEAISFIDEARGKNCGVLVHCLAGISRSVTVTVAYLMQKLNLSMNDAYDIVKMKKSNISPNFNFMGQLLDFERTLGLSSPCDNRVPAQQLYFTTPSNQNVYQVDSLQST
# [5] = target: Voltage-gated potassium channel subunit beta-2 (Rattus norvegicus) (UniProt P62483); assay: KvBeta enzyme negative modulators, primary screen, biochemical, NADPH fluorescence (AID 622;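 active = fluorescence slope higher than the sample average by over 3 SD, cut at about -0.22 in these data, passing the limit was not always enough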;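 note: slope of raw intensity against log time taken from 70 to 1610 s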); details: recombinant KvBeta, 4-cyanobenzaldehyde reduction, at 10 µM, stronger effect = higher value
# Voltage-gated potassium channel subunit beta-2 (Rattus norvegicus), sequence (P62483 whole entry, looked up): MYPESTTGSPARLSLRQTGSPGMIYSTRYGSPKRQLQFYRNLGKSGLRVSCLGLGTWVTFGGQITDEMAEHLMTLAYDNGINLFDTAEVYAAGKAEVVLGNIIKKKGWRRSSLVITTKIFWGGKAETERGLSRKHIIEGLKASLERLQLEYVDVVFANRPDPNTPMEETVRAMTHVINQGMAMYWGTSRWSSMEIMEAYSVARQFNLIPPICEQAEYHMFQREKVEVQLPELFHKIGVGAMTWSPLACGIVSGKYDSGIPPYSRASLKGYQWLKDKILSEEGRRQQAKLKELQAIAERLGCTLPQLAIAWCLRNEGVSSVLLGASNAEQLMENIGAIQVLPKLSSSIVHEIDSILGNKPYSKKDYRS
# [6] = target: Voltage-gated potassium channel subunit beta-2 (Rattus norvegicus) (UniProt P62483); assay: KvBeta positive modulators, primary screen, biochemical, NADPH fluorescence (AID 623;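 active = NADPH fluorescence slope more negative than the mean of all samples by about 3 SD, 99.7% confidence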;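 note: fluorescence intensity change per second fitted from 20 to 320 s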); details: Recombinant KvBeta, NADPH fluorescence decrease slope, 10 min; at 10 µM; stronger effect = lower value
# [7] = target: Alpha-2C adrenergic receptor (Homo sapiens) (UniProt P18825); assay: modulators of alpha2C/GIRK thallium flux, primary screen, cell-based, HEK293 alpha2C/GIRK1/2 (AID 624); details: thallium flux BTC fluorescence, at 10 µM, actives lie on both sides;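 note: slope of fluorescence ratio to pre-addition baseline per second over 15 to 24 s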
# Alpha-2C adrenergic receptor (Homo sapiens), sequence (P18825 whole entry, looked up): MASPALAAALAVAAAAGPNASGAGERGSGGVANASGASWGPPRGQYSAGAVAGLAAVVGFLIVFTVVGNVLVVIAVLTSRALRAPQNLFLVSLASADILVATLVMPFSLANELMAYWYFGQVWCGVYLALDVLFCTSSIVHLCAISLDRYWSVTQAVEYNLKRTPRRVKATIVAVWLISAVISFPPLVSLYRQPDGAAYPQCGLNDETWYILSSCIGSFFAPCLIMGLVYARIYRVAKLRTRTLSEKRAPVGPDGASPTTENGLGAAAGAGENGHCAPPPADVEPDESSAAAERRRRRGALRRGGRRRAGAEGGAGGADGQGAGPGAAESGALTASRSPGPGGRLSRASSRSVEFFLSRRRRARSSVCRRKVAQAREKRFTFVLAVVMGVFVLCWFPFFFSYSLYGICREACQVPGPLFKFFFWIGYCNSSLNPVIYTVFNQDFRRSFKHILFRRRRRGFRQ
# [8] = inhibitors of larval lipid processing in zebrafish, primary screen, whole organism, PED6 fluorescence, gall bladder and intestine (AID 686;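 active = a full or partial loss of lipid-probe fluorescence in the fish gall bladder, intestine or both, judged by eye; inactive = no fluorescence loss, or compound toxic to the fish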;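 note: larvae 5 to 7 days old with five fish per well; signal comes from phospholipase A2 cleavage of quenched PED6 carried via bile; overnight exposure to compound and PED6 before scoring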); details: Zebrafish larvae PED6 lipid processing, fluorescence scoring; screened at 20 µM (by protocol)
# Outline: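 Also added: quenched phospholipase substrate PED6, 100 nM final, ingested by larvae; System: zebrafish larvae, 5-7 d; Quantity: 5 larvae per well; Compound: 20 µM single dose; Schedule: overnight compound and PED6 incubation; Read-out: visual per-well fluorescence inhibition score; Measured by: By-eye fluorescence microscopy; Medium: E3.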
# [9] = inhibitors of Chlamydomonas gravitaxis, primary screen, whole organism, Chlamydomonas reinhardtii, WT vs cilia-less mutant, absorbance, 96-well (AID 463189;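 active = inhibition at or above 50% relative to wild type and mutant plate controls; inactive = inhibition below 50%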;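 note: 0% = wild type cc124 cells in DMSO and 100% = ciliumless bld1 mutant cells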); details: OD600 absorbance, 2 days, at 10 µM, stronger effect = higher value
# [10] = measured here: cell density z-score
# [11] = measured here: nuclear c-Myc green intensity z-score
# [12] = measured here: nuclear pErk red intensity z-score, stronger effect = higher value
Compound,cell count [1],inhibition [1],inhibition [2],nuclei count [2] [%],"z-score [3, 10]","z-score [3, 11]","z-score [3, 12]",inhibition [4],fluorescence slope [5],NADPH fluorescence slope [6],slope [7],outcome [8],inhibition [9]
CCOC(=O)C1=C(C)N=C2SC(C)C(=O)N2C1c1ccc(OC(C)=O)c(OC)c1 (configuration not stated),364,-4% (inactive),-11.8% (inactive),184,0.885,-1.84,1.33,-4.59% (inactive),-0.413 (inactive),-0.000136 (inactive),0.00549 (inactive),inactive,21.6% (inactive)
CC1(C)Cc2nc(NCCCO)c(C#N)cc2CO1,503,-6% (inactive),29.1% (inactive),94.8,-0.759,0.0263,-0.295,-11.9% (inactive),-0.421 (inactive),-0.000243 (inactive),0.00519 (inactive),inactive,5% (inactive)
CCn1cc(C(=O)NCC2CCCO2)c(=O)c2cc(F)c(N3CCN(C)CC3)cc21 (configuration not stated),570,-6.7% (inactive),-14.6% (inactive),188,-0.305,-1.21,2,1.75% (inactive),-0.388 (inactive),-2.9e-05 (inactive),0.00486 (inactive),inactive,4.63% (inactive)
Cn1nccc1C(=O)Nc1ccccc1C(=O)O,640,-1.2% (inactive),16% (inactive),170,1.93,-0.909,-0.448,11.4% (inactive),-0.449 (inactive),-0.000369 (inactive),0.00518 (inactive),inactive,15.5% (inactive)
CCSc1nc(N)c2c3c(sc2n1)CCC3,602,-14.1% (inactive),-20.6% (inactive),146,0.476,0.818,0.254,7.7% (inactive),-0.408 (inactive),-4.9e-05 (inactive),0.00637 (inactive),inactive,-5.03% (inactive)
CCCNC(=O)N(C)c1nncnc1C(=O)NC,503,-20.4% (inactive),-13.3% (inactive),99.4,1.47,0.478,-1.19,4.72% (inactive),-0.517 (inactive),1.1e-05 (inactive),0.00825 (inactive),inactive,-3.95% (inactive)
O=C(O)CC(NCc1ccco1)C(=O)OCC1CCCO1 (configuration not stated),557,-3.4% (inactive),-26.1% (inactive),134,0.185,-1.18,-0.884,5.26% (inactive),-0.369 (inactive),-2.3e-05 (inactive),0.00498 (inactive),inactive,17.1% (inactive)
O=C1C=C(O)CC(c2ccco2)C1 (configuration not stated),558,5.7% (inactive),-59% (inactive),82,0.0297,0.982,0.298,-6.48% (inactive),-0.469 (inactive),-0.00033 (inactive),0.00402 (inactive),inactive,-1.54% (inactive)
CN1C(=O)c2ccc(N(C)C)cc2C1=O,681,-8.8% (inactive),17.3% (inactive),175,0.273,-0.466,-0.534,3.66% (inactive),-0.479 (inactive),-6.8e-05 (inactive),0.00498 (inactive),inactive,21.8% (inactive)
COc1ccc(CCn2c(C)ccc2C)cc1OC,476,-5.7% (inactive),-58.3% (inactive),112,-0.324,0.735,-0.301,3.66% (inactive),-0.488 (inactive),-8e-05 (inactive),0.00401 (inactive),inactive,-7.78% (inactive)
COC(=O)CC1=C(C(=O)OC)C(c2ccc3c(c2Cl)OCO3)C(C#N)=C(N)O1 (configuration not stated),505,-3% (inactive),-43.9% (inactive),146,1.11,-0.928,-0.541,15% (inactive),-0.319 (inactive),-2.9e-06 (inactive),0.00617 (inactive),inactive,21.8% (inactive)
CC(=O)c1cc(CN2CCCCC2)cc(OC(C)C)c1,667,-6.7% (inactive),-53.2% (inactive),172,0.66,-1.57,1.24,-3.98% (inactive),-0.505 (inactive),-5.3e-05 (inactive),0.00431 (inactive),inactive,10.4% (inactive)
CC1(C)Nc2ccc(O)cc2-c2c1ssc2=S,403,-28.2% (inactive),-198% (inactive),193,-0.436,-0.817,-1.32,-0.624% (inactive),-0.316 (inactive),3.7e-06 (inactive),0.00209 (inactive),inactive,-1.08% (inactive)
Oc1ccc2c(c1)C1CCCC1(N1CCOCC1)O2 (configuration not stated),414,0.7% (inactive),-83.5% (inactive),128,0.996,-0.205,-1.79,3.42% (inactive),-0.458 (inactive),-0.000124 (inactive),0.005 (inactive),inactive,-3.55% (inactive)
